Experimental data from ChEMBL document CHEMBL4376814, “Novel cyclin-dependent kinase 9 (CDK9) inhibitor with suppression of cancer stemness activity against non-small-cell lung cancer” (Eur J Med Chem, 2019).
Active and inactive are the calls of the source. The rule behind the calls is not given here.

Columns and labels:
[1] = target: T1, CDK4/Cyclin D3 (Homo sapiens) (UniProt P11802+P30281); assay: Inhibition of recombinant full-length human CDK4/cyclinD3 at 1 uM using Rb fragment as substrate measured after 40 mins in presence of [gamma33P]ATP by scintillation counting method relative to control; assay type: protein-complex assay
Outline: (§1)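 Percent inhibition of kinase activity at a single compound concentration, measured by the outsourced Eurofins KinaseProfiler panel. Values are the mean of two independent experiments.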

[2] = target: T2, CDK6/cyclin D3 (Homo sapiens) (UniProt P30281+Q00534); assay: Inhibition of recombinant full-length human CDK6/cyclinD3 at 1 uM using histone H1 as substrate measured after 40 mins in presence of [gamma33P]ATP by scintillation counting method relative to control; assay type: protein-complex assay; outline: as §1
[3] = target: T3, CDK9/cyclin T1 (Homo sapiens) (UniProt O60563+P50750); assay: Inhibition of recombinant full-length human CDK9/cyclinT1 at 1 uM using KTFCGTPEYLAPEVRREPRILSEEEQEMFRDFDYIADWC peptide as substrate measured after 40 mins in presence of [gamma33P]ATP by scintillation counting method relative to control; assay type: protein-complex assay; outline: as §1
[4] = target: T1, CDK4/Cyclin D3 (Homo sapiens); assay: Inhibition of recombinant full-length human CDK4/cyclinD3 at 500 nM using Rb fragment as substrate measured after 40 mins in presence of [gamma33P]ATP by scintillation counting method relative to control; assay type: protein-complex assay; outline: as §1
[5] = target: T2, CDK6/cyclin D3 (Homo sapiens); assay: Inhibition of recombinant full-length human CDK6/cyclinD3 at 500 nM using histone H1 as substrate measured after 40 mins in presence of [gamma33P]ATP by scintillation counting method relative to control; assay type: protein-complex assay; outline: as §1
[6] = target: T3, CDK9/cyclin T1 (Homo sapiens); assay: Inhibition of recombinant full-length human CDK9/cyclinT1 at 500 nM using KTFCGTPEYLAPEVRREPRILSEEEQEMFRDFDYIADWC peptide as substrate measured after 40 mins in presence of [gamma33P]ATP by scintillation counting method relative to control; assay type: protein-complex assay; outline: as §1
A549 [7] = assay: Antiproliferative activity against human A549 cells assessed as inhibition of cell viability at 1 uM after 72 hrs by CCK-8 assay relative to control; assay type: functional; details: A549, 72 h
Outline: (§2)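 Single-concentration viability screen using CCK-8. Cells were seeded at 3000/well and treated for 72 h. A450 read after 1-4 h with reagent. Percent inhibition calculated against untreated control and blank wells as (Ac−As)/(Ac−Ab)×100%.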

A549 [8] = assay: Antiproliferative activity against human A549 cells assessed as inhibition of cell viability at 10 uM after 72 hrs by CCK-8 assay relative to control; assay type: functional; details: A549, 72 h; outline: as §2
NCI-H1299 [9] = assay: Antiproliferative activity against human H1299 cells assessed as inhibition of cell viability at 1 uM after 72 hrs by CCK-8 assay relative to control; assay type: functional; details: NCI-H1299, 72 h; outline: as §2
NCI-H1299 [10] = assay: Antiproliferative activity against human H1299 cells assessed as inhibition of cell viability at 10 uM after 72 hrs by CCK-8 assay relative to control; assay type: functional; details: NCI-H1299, 72 h; outline: as §2

Compound	inhibition [1] [%]	inhibition [2]	inhibition [3] [%]	inhibition [4] [%]	inhibition [5] [%]	inhibition [6] [%]	inhibition at 1 µM (A549 [7]) [%]	inhibition at 10 µM (A549 [8]) [%]	inhibition at 1 µM (NCI-H1299 [9]) [%]	inhibition at 10 µM (NCI-H1299 [10]) [%]
CN(C)C(=O)c1cc2cnc(Nc3ccccc3NC(=O)CCCCCCCN=C=S)nc2n1C1CCCC1	14	1%	11	–	–	–	–	–	–	–
CN(C)C(=O)c1cc2cnc(Nc3ccc(C(=O)NCCCCCCCN=C=S)cc3O)nc2n1C1CCCC1	37	42%	84	–	–	7	–	–	–	–
CN(C)C(=O)c1cc2cnc(Nc3ccc(CNC(=O)CCCCCCCN=C=S)cc3)nc2n1C1CCCC1	93	81%	95	89	63	90	17.8	98.9	53.8	91.7
CN(C)C(=O)c1cc2cnc(Nc3ccc(N4CCN(C(=O)CCCCCCCN=C=S)CC4)cn3)nc2n1C1CCCC1	98	93%	58	91	62	3	–	–	–	–
CN(C)C(=O)c1cc2cnc(Nc3ccc(C(=O)NCCCCCCN=C=S)cc3O)nc2n1C1CCCC1	45	47%	81	–	–	5	–	–	–	–
CN(C)C(=O)c1cc2cnc(Nc3ccc(C(=O)NCCCCCCN=C=S)cn3)nc2n1C1CCCC1	95	82%	73	93	52	27	–	–	–	–
CN(C)C(=O)c1cc2cnc(Nc3ccc(C(=O)NCCCCCCCN=C=S)cn3)nc2n1C1CCCC1	84	64%	73	91	46	18	–	–	–	–
CN(C)C(=O)c1cc2cnc(Nc3ccc(NC(=O)CCCCCCCN=C=S)cc3C(F)(F)F)nc2n1C1CCCC1	63	1%	72	–	–	79	–	–	–	–
CN(C)C(=O)c1cc2cnc(Nc3ccc(C(=O)NCCCCCN=C=S)cn3)nc2n1C1CCCC1	94	87%	87	94	55	37	–	–	–	–
CN(C)C(=O)c1cc2cnc(NNC(=O)CCCCCCCN=C=S)nc2n1C1CCCC1	14	inactive	17	–	–	–	–	–	–	–
O=C(CCCCCCCN=C=S)Nc1ccc(Nc2ncc3nnn(C4CCCC4)c3n2)cc1	19	42%	78	–	–	34	–	–	–	–
CN(C)C(=O)c1cc2cnc(Nc3ccc(NC(=O)CCCCCCCN=C=S)c(F)c3)nc2n1C1CCCC1	86	69%	87	75	51	76	–	–	–	–
CN(C)C(=O)c1cc2cnc(Nc3ccc(C(=O)NCCCCN=C=S)cn3)nc2n1C1CCCC1	95	88%	85	91	53	41	–	–	–	–

More lines, main results first:

inhibition [1] [%]	inhibition [2]	inhibition [3] [%]	inhibition [4] [%]	inhibition [5] [%]	inhibition [6] [%]	Compound	inhibition at 1 µM (A549 [7]) [%]	inhibition at 10 µM (A549 [8]) [%]	inhibition at 1 µM (NCI-H1299 [9]) [%]	inhibition at 10 µM (NCI-H1299 [10]) [%]
98	92%	96	101	63	67	CN(C)C(=O)c1cc2cnc(Nc3ccc(C(=O)NCCCCCCN=C=S)cc3)nc2n1C1CCCC1	35.8	100	49.4	85
95	89%	84	92	54	40	CN(C)C(=O)c1cc2cnc(Nc3ccc(C(=O)NCCCN=C=S)cn3)nc2n1C1CCCC1	–	–	–	–
99	94%	98	98	69	100	CN(C)C(=O)c1cc2cnc(Nc3ccc(C(=O)NCCCN=C=S)cc3)nc2n1C1CCCC1	32.9	102	65.1	91.2
97	94%	97	101	79	97	CN(C)C(=O)c1cc2cnc(Nc3ccc(C(=O)NCCCCCN=C=S)cc3)nc2n1C1CCCC1	29.3	100	50.3	76.5
90	92%	98	91	64	99	CN(C)C(=O)c1cc2cnc(Nc3ccc(S(=O)(=O)NCCCCN=C=S)cc3)nc2n1C1CCCC1	39.4	101	29.9	72.7
98	93%	99	99	79	98	CN(C)C(=O)c1cc2cnc(Nc3ccc(C(=O)NCCCCN=C=S)cc3)nc2n1C1CCCC1	30.2	102	55.2	74.2
98	93%	98	99	70	99	CN(C)C(=O)c1cc2cnc(Nc3ccc(NC(=O)CCCN=C=S)cc3)nc2n1C1CCCC1	56.1	102	39.7	78.8
91	89%	98	85	51	95	CN(C)C(=O)c1cc2cnc(Nc3ccc(S(=O)(=O)NCCCCCN=C=S)cc3)nc2n1C1CCCC1	56.6	102	52.1	83.4
96	90%	97	99	64	99	CN(C)C(=O)c1cc2cnc(Nc3ccc(NC(=O)CCCCCN=C=S)cc3)nc2n1C1CCCC1	56.1	100	34.3	85
97	93%	97	100	71	99	CN(C)C(=O)c1cc2cnc(Nc3ccc(NC(=O)CCCCN=C=S)cc3)nc2n1C1CCCC1	38.2	102	58.6	82.5
94	72%	96	89	43	93	CN(C)C(=O)c1cc2cnc(Nc3ccc(N=C=S)cc3)nc2n1C1CCCC1	44.4	97.9	46.9	83.7
90	89%	97	85	59	96	CN(C)C(=O)c1cc2cnc(Nc3ccc(S(=O)(=O)NCCCN=C=S)cc3)nc2n1C1CCCC1	58.9	102	41.3	72.8
